In ChEMBL document CHEMBL1126593, “Inactivation of monoamine oxidase B by analogues of the anticonvulsant agent milacemide (2-(n-pentylamino)acetamide)” (J Med Chem, 1993) one finds Ki and Ratio data, which are given here for five compounds.

Series [1] addresses T1, Amine oxidase [flavin-containing] B (Bos taurus, UniProt P56560).
T1 sequence (P56560 whole entry): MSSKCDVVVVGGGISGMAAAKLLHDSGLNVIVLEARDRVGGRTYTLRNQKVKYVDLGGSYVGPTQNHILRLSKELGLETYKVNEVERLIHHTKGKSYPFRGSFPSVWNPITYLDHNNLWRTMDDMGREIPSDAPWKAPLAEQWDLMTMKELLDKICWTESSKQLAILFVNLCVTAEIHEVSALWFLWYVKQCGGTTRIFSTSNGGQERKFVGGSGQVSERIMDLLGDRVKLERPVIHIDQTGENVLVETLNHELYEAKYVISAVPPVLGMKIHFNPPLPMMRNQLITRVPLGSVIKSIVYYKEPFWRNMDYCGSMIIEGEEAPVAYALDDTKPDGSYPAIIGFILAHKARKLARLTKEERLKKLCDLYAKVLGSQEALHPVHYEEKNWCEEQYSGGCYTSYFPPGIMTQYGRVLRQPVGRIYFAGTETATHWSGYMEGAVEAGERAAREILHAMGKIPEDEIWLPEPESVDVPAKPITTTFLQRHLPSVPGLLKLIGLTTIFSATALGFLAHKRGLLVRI
Kind of series: Kinetic constant was calculated by inhibition of monoamino oxidase B (MAO B). The procedure, abridged:
(§1)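 Bovine liver MAO B (isolated by published method), 25 °C, 100 mM Tris-HCl pH 9.00. Enzyme incubated with several inactivator concentrations; aliquots withdrawn periodically and residual activity read by benzylamine oxidation (OD change at 250 nm). Irreversibility tested by 24 h dialysis against Tris-HCl pH 9.0.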

Series [2] can be described thus: Ratio is Kinetic constant (Kcat) / Inactivation constant (Kinact) of the MAO B. In a few lines: (§2)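 Turnover from H2O2 release: bovine MAO B with amine at several concentrations in 100 mM Tris-HCl pH 9.00, 25 °C, 90 s (1–2 min for some); leuco crystal violet/horseradish peroxidase in acetate pH 4.5 added, A596 converted via extinction coefficient. Km and kcat from Hanes plots; ratio is kcat over kinact from time-dependent inactivation.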

Series [3] concerns the target T1, Amine oxidase [flavin-containing] B. The series can be described thus: Kinetic constant (KI) was calculated by inhibition of monoamino oxidase B (MAO B). In a few lines: as §1
Series [4] is described as follows: Ratio of Kinetic constant (Kcat) / Inactivation constant (Kinact) of the MAO B; Inactive. The procedure, abridged: as §2
The target in series [5] is T1, Amine oxidase [flavin-containing] B. The series can be described thus: Kinetic constant (KI) was calculated by inhibition of monoamino oxidase B (MAO B); Inactive. The procedure, abridged: as §1
The target is the same in series [6]. Kind of series: Kinetic constant was calculated by inhibition of monoamino oxidase B (MAO B); Inactive. The procedure, abridged: as §1
A short description of series [7]: Ratio of Kinetic constant (Kcat) / Inactivation constant (Kinact) of the MAO B. In a few lines: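 Bovine MAO B. For kcat, the enzyme was incubated for 1–2 min at 25 °C with several substrate concentrations in 100 mM Tris-HCl, pH 9.00. H2O2 was read as A596 after leuco crystal violet, peroxidase and pH 4.5 acetate were added, and kcat was taken from Hanes plots. For kinact, enzyme was incubated with varied inactivator concentrations (Tris-HCl, pH 9.00, 25 °C), and aliquots were assayed periodically.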

For the compound `CCCCCNCCC#N`, the figures for the Ki in series [1] and in series [3] were 4.94 mM and 5.79 mM, respectively. The Ratio in series [2] is given as 9091.

In the case of `CCCCCNCC(=O)O`, in series [4], the Ratio entry is reported as “Not Active”. In addition, the Ki entry in series [5] and in series [6] was “Not Active” throughout.

For `CCCCCNCC#N`, the Ki is 4.94 mM in series [1] and 14 mM in series [3]. In addition, in series [2], the Ratio was determined as 3394.

`CCCCCNCC(=O)OCC`: the Ratio in series [7] amounted to 4435. Moreover, the results for the Ki in series [1] and in series [3] were 2 mM and 14.2 mM, respectively.

Take `CCCCCNCC(N)=O` [MILACEMIDE]: the Ratio in series [7] turned out to be 26289. In addition, the inhibition constant (Ki) in series [1] is 1.08 mM; in series [3] it was 0.94 mM.

The Ki is the dissociation constant of the complex between target and ligand, obtained from inhibition or displacement.
